{
  "source": "ChEMBL document CHEMBL1145471",
  "about": "“Small molecule regulators of autophagy identified by an image-based high-throughput screen” (Proc Natl Acad Sci U S A, 2007)",
  "assay_type_in_all_cases": "functional",
  "key": {"H4 [1]": {"system": "H4", "test": "Induction of light chain 3-GFP level in human H4 cells at 7.71 uM after 24 hrs by high throughput fluorescence microscopy relative to control", "method_in_brief": "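H4 cells stably expressing LC3-GFP, grown in DMEM with 10% FBS, penicillin/streptomycin and 2 mM L-glutamine at 37°C, 5% CO2. Cells were seeded in 96-well plates and exposed to library compounds at 3–12 μM for 24 h, then fixed in 4% paraformaldehyde and stained with 3 μg/ml DAPI. LC3-GFP spot number, size and intensity were measured by high-throughput fluorescence microscopy and expressed relative to DMSO. Triplicates, mean ± SD.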"}, "H4 [2]": {"system": "H4", "test": "Increase in long-lived protein degradation in human H4 cells after 1 hr relative to control", "set-up": "concentration or dose not given beside the values"}, "H4 [3]": {"system": "H4", "test": "Increase in light chain 3-GFP+ autophagosome vesicle area per cell in human H4 cells at 7.71 uM after 24 hrs by high throughput fluorescence microscopy relative to control", "method_in_brief": "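H4 cells stably expressing LC3-GFP, seeded in 96-well plates and exposed to compound for 24 h; screening concentrations were 3–12 μM, with rapamycin 0.22 μM and bafilomycin A1 0.40 μM. Cells fixed in 4% paraformaldehyde and stained with 3 μg/ml DAPI. Number, size and intensity of LC3-GFP spots measured by high-throughput fluorescence microscopy and expressed as percent of DMSO-treated wells. Rapamycin was the positive control. Triplicate wells, mean ± SD; experiments repeated three times.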"}, "H4 [4]": {"system": "H4", "test": "Increase in light chain 3-GFP+ autophagosome vesicle number per cell in human H4 cells at 4.8 uM after 24 hrs by high throughput fluorescence microscopy relative to control", "method_in_brief": "(§1)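 H4 cells stably expressing LC3-GFP, kept in DMEM/10% FBS at 37°C, 5% CO2, were seeded in 96-well plates and exposed to compound for 24 h. Cells were then fixed in 4% paraformaldehyde and stained with 3 μg/ml DAPI. Automated fluorescence microscopy scored the number, size and intensity of LC3-GFP spots. Values are percent of DMSO wells, in triplicate, mean ± SD. Rapamycin served as positive control.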"}, "H4 [5]": {"system": "H4", "test": "Increase in long-lived protein degradation in human H4 cells after 24 hrs relative to control", "set-up": "concentration or dose not given beside the values"}, "H4 [6]": {"system": "H4", "test": "Increase in long-lived protein degradation in human H4 cells after 2 hrs relative to control", "set-up": "concentration or dose not given beside the values"}, "H4 [7]": {"system": "H4", "test": "Increase in light chain 3-GFP+ autophagosome vesicle area per cell in human H4 cells at 4.8 uM after 24 hrs by high throughput fluorescence microscopy relative to control", "method_in_brief": "(§2)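 H4 cells stably expressing LC3-GFP, seeded in 96-well plates and exposed to compound for 24 h; fixed in 4% paraformaldehyde, nuclei stained with 3 μg/ml DAPI. Automated fluorescence microscopy scored number, size and intensity of LC3-GFP spots; values expressed relative to DMSO-treated wells, rapamycin positive control. Triplicate wells, mean ± SD; experiments repeated three times.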"}, "H4 [8]": {"system": "H4", "test": "Effect on FYVE-RFP+ vesicle intensity per cell in human H4 cells after 4 hrs relative to control", "set-up": "concentration or dose not given beside the values", "method_in_brief": "(§3)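 H4 cells stably expressing FYVE-RFP (H4-FYVE), grown in DMEM with 10% FBS, penicillin/streptomycin and 2 mM L-glutamine at 37°C, 5% CO2, seeded in 96-well plates and exposed to compound. Fixed in 4% paraformaldehyde, nuclei stained with 3 μg/ml DAPI, FYVE-RFP+ vesicles quantified by high-throughput fluorescence microscopy against DMSO control. Triplicate wells, mean ± SD.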"}, "H4 [9]": {"system": "H4", "test": "Effect on FYVE-RFP+ vesicle intensity per cell in human H4 cells after 2 hrs relative to control", "set-up": "concentration or dose not given beside the values", "method_in_brief": "as §3"}, "H4 [10]": {"system": "H4", "test": "Increase in light chain 3-GFP+ autophagosome vesicle intensity per cell in human H4 cells at 7.71 uM after 24 hrs by high throughput fluorescence microscopy relative to control", "method_in_brief": "(§4)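 H4 cells stably expressing LC3-GFP were grown in DMEM with 10% FBS and 2 mM L-glutamine at 37°C, 5% CO2. They were exposed to each compound for 24 h, with DMSO as negative and rapamycin as positive control. Cells were then fixed in 4% paraformaldehyde and stained with 3 μg/ml DAPI. High-throughput fluorescence imaging scored LC3-GFP spot number, size and intensity, expressed relative to DMSO. Mean ± SD of triplicates; experiments repeated three times.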"}, "H4 [11]": {"system": "H4", "test": "Induction of light chain 3-GFP level in human H4 cells at 4.8 uM after 24 hrs by high throughput fluorescence microscopy relative to control", "method_in_brief": "as §1"}, "H4 [12]": {"system": "H4", "test": "Effect on FYVE-RFP+ vesicle intensity per cell in human H4 cells after 8 hrs relative to control", "set-up": "concentration or dose not given beside the values", "method_in_brief": "as §3"}, "H4 [13]": {"system": "H4", "test": "Increase in light chain 3-GFP+ autophagosome vesicle number per cell in human H4 cells at 7.71 uM after 24 hrs by high throughput fluorescence microscopy relative to control", "method_in_brief": "as §4"}, "H4 [14]": {"system": "H4", "test": "Increase in long-lived protein degradation in human H4 cells after 4 hrs relative to control", "set-up": "concentration or dose not given beside the values"}, "H4 [15]": {"system": "H4", "test": "Increase in light chain 3-GFP+ autophagosome vesicle intensity per cell in human H4 cells at 4.8 uM after 24 hrs by high throughput fluorescence microscopy relative to control", "method_in_brief": "as §2"}},
  "data": [
    {"smiles": "NCCNS(=O)(=O)c1cccc2cnccc12", "values": [
      {"measurement": "Activity", "setting": "H4 [1]", "result": 96.7, "unit": "%"},
      {"measurement": "Activity", "setting": "H4 [2]", "result": 100.94, "unit": "%"},
      {"measurement": "Activity", "setting": "H4 [3]", "result": 139.79, "unit": "%"},
      {"measurement": "Activity", "setting": "H4 [4]", "result": 181.04, "unit": "%"},
      {"measurement": "Activity", "setting": "H4 [5]", "result": 96.19, "unit": "%"},
      {"measurement": "Activity", "setting": "H4 [6]", "result": 91.55, "unit": "%"},
      {"measurement": "Activity", "setting": "H4 [7]", "result": 172.66, "unit": "%"},
      {"measurement": "Activity", "setting": "H4 [8]", "result": 79.63, "unit": "%"},
      {"measurement": "Activity", "setting": "H4 [9]", "result": 102.35, "unit": "%"},
      {"measurement": "Activity", "setting": "H4 [10]", "result": 156.16, "unit": "%"},
      {"measurement": "Activity", "setting": "H4 [11]", "result": 49.3, "unit": "%"},
      {"measurement": "Activity", "setting": "H4 [12]", "result": 83.01, "unit": "%"},
      {"measurement": "Activity", "setting": "H4 [13]", "result": 130.98, "unit": "%"},
      {"measurement": "Activity", "setting": "H4 [14]", "result": 96.55, "unit": "%"},
      {"measurement": "Activity", "setting": "H4 [15]", "result": 15083, "unit": "%"}
    ]}
  ]
}
